This note sets out measurements from ChEMBL document CHEMBL5705905, “Pharmacological targeting of kinases MST1 and MST2 augments tissue repair and regeneration” (Sci Transl Med, 2016).

pKd: −log10 of the molar value.

For series [1], the system named is Tyrosine-protein kinase ABL1 (Homo sapiens), P00519 [F317L]. Briefly: Inhibition of ABL1 F317L mutant (unknown origin) assessed as remaining activity at 1 uM by Kinome scan method relative to control. The procedure, abridged:
(§1)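 Active-site-dependent competition-binding (KINOMEscan) panel of 468 kinases, test compound at 1 μM (from a 10 mM DMSO stock). Read-out is ctrl% = (test signal − positive control signal)/(negative control signal − positive control signal) × 100. DMSO is the negative control (100%) and a control compound is the positive control (0%). Lower ctrl% means tighter binding.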

Series [2] deals with Aurora kinase C (Homo sapiens) (UniProt Q9UQB9). In words: Inhibition of AURKC (unknown origin) assessed as remaining activity at 1 uM by Kinome scan method relative to control. The procedure, abridged: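 KINOMEscan active-site-dependent competition-binding panel of 468 kinases, compound at 1 μM from a DMSO stock. Result reported as ctrl% = (test signal − positive control signal)/(negative control signal − positive control signal) × 100. The negative control is DMSO (100%) and the positive control is a control compound (0%). Lower ctrl% means tighter binding.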
Chain of Aurora kinase C (Homo sapiens) (Q9UQB9 whole entry): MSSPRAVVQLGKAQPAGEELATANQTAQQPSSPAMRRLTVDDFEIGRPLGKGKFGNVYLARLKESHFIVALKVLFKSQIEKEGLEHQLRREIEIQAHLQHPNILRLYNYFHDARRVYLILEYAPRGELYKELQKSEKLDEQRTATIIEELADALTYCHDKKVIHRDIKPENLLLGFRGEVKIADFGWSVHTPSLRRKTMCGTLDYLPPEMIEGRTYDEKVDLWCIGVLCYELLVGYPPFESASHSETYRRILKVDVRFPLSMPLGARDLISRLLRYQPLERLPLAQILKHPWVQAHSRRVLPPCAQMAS

Series [3] concerns the target Cyclin-dependent kinase 9 (Homo sapiens) (UniProt P50750). Briefly: Inhibition of CDK9 (unknown origin) assessed as remaining activity at 1 uM by Kinome scan method relative to control. The procedure, abridged: (§2)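 Active-site-dependent competition-binding profiling (KINOMEscan) at 1 μM against a 468-kinase panel; compound supplied from a 10 mM DMSO stock. Read-out is ctrl% = (test signal − positive control signal)/(negative control signal − positive control signal) × 100. DMSO is the negative control (100%) and a control compound the positive control (0%). Lower ctrl% means tighter binding.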

The target of series [4] is Megakaryocyte-associated tyrosine-protein kinase (Homo sapiens) (UniProt P42679). In words: Inhibition of CTK (unknown origin) assessed as remaining activity at 1 uM by Kinome scan method relative to control. The procedure, abridged: as §2
The target of series [5] is Ephrin type-A receptor 8 (Homo sapiens) (UniProt P29322). In words: Inhibition of EPHA8 (unknown origin) assessed as remaining activity at 1 uM by Kinome scan method relative to control.
Chain of Ephrin type-A receptor 8 (Homo sapiens) (P29322 whole entry, the tested form may be a part): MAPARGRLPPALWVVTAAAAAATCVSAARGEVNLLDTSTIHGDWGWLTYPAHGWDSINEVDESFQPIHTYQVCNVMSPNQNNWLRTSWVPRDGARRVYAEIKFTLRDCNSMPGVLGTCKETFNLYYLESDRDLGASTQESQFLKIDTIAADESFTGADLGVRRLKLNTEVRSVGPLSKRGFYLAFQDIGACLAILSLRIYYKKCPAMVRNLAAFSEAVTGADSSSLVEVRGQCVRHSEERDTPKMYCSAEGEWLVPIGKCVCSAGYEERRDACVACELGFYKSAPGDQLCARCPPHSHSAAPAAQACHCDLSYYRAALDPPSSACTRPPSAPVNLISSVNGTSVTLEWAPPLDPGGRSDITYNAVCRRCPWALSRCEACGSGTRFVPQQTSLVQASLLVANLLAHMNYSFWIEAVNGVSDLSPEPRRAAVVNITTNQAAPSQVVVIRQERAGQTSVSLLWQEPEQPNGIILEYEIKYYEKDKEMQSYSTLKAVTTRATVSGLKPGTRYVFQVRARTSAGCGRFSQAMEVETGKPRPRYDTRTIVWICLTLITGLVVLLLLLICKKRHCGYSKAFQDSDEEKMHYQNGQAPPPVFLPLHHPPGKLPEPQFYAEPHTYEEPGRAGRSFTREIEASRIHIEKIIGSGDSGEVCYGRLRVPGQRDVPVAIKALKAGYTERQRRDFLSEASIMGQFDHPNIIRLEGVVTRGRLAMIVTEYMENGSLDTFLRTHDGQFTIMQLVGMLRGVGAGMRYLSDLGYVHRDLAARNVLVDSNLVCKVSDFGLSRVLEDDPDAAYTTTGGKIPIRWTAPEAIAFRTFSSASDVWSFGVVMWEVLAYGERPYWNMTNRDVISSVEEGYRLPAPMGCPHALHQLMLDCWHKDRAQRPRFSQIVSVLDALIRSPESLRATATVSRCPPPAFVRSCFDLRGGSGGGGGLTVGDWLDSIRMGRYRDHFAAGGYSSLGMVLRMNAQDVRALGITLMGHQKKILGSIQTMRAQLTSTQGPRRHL
For series [6], the system named is eIF-2-alpha kinase GCN2 (Homo sapiens), Q9P2K8 [S808G]. In words: Inhibition of GCN2 S808G mutant kinase domain 2 (unknown origin) assessed as remaining activity at 1 uM by Kinome scan method relative to control.
Series [7] concerns the target Mitogen-activated protein kinase kinase kinase 13 (Homo sapiens) (UniProt O43283). Briefly: Inhibition of LZK (unknown origin) assessed as remaining activity at 1 uM by Kinome scan method relative to control.
Series [8] deals with Mitogen-activated protein kinase kinase kinase 3 (Homo sapiens) (UniProt Q99759). In words: Inhibition of MAP3K3 (unknown origin) assessed as remaining activity at 1 uM by Kinome scan method relative to control.
Chain of Mitogen-activated protein kinase kinase kinase 3 (Homo sapiens) (Q99759 whole entry): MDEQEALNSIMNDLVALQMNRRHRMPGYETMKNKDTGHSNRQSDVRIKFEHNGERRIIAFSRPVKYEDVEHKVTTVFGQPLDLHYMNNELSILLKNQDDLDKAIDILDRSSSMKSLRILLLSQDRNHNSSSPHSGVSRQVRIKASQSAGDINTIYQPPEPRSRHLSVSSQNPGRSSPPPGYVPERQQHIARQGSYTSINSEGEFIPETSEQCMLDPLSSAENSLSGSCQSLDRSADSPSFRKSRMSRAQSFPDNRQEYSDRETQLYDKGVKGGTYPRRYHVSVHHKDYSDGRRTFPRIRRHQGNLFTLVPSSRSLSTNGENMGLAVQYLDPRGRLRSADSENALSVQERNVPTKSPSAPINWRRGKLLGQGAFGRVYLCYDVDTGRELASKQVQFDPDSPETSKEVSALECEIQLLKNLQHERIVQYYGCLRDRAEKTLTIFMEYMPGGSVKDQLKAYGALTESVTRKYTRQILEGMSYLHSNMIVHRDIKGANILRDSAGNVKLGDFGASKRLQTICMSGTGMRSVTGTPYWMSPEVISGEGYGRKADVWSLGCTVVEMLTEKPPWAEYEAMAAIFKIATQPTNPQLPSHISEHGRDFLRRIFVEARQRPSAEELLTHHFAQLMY
Series [9] deals with Dual specificity mitogen-activated protein kinase kinase 5 (Homo sapiens) (UniProt Q13163). In words: Inhibition of MEK5 (unknown origin) assessed as remaining activity at 1 uM by Kinome scan method relative to control.
Chain of Dual specificity mitogen-activated protein kinase kinase 5 (Homo sapiens) (Q13163 whole entry): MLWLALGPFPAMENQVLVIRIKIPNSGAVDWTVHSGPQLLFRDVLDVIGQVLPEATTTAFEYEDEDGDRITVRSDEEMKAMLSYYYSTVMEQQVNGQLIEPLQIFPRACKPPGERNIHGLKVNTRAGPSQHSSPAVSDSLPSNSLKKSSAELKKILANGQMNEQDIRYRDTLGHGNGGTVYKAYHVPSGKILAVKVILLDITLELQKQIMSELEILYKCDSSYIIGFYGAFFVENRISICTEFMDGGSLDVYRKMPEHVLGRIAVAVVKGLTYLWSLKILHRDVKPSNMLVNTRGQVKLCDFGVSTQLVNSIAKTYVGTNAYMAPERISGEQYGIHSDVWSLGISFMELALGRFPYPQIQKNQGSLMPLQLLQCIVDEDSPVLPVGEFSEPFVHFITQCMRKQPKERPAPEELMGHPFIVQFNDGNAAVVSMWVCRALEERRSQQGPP
Series [10] concerns Hepatocyte growth factor receptor (Homo sapiens), P08581 [Y1235D]. Briefly: Inhibition of MET Y1235D mutant (unknown origin) assessed as remaining activity at 1 uM by Kinome scan method relative to control.
Series [11] addresses Myosin light chain kinase family member 4 (Homo sapiens) (UniProt Q86YV6). Briefly: Inhibition of MYLK4 (unknown origin) assessed as remaining activity at 1 uM by Kinome scan method relative to control. In short, it runs like this: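 KINOMEscan active-site competition binding assay at 1 μM against 468 kinases. Ctrl% = (test − positive control)/(negative control DMSO − positive control) × 100; lower values mean tighter binding.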

Series [12] addresses Phosphatidylinositol 4,5-bisphosphate 3-kinase catalytic subunit alpha isoform (Homo sapiens) (UniProt P42336). Briefly: Inhibition of PIK3CA (unknown origin) assessed as remaining activity at 1 uM by Kinome scan method relative to control.
Series [13] addresses Serine/threonine-protein kinase pim-2 (Homo sapiens) (UniProt Q9P1W9). In words: Inhibition of PIM2 (unknown origin) assessed as remaining activity at 1 uM by Kinome scan method relative to control.
The target in series [14] is Serine/threonine-protein kinase pim-3 (Homo sapiens) (UniProt Q86V86). In words: Inhibition of PIM3 (unknown origin) assessed as remaining activity at 1 uM by Kinome scan method relative to control.
The target in series [15] is cAMP-dependent protein kinase catalytic subunit alpha (Homo sapiens) (UniProt P17612). Briefly: Inhibition of PKAC-alpha (unknown origin) assessed as remaining activity at 1 uM by Kinome scan method relative to control.
The target in series [16] is Serine/threonine-protein kinase PLK2 (Homo sapiens) (UniProt Q9NYY3). Briefly: Inhibition of PLK2 (unknown origin) assessed as remaining activity at 1 uM by Kinome scan method relative to control.
Chain of Serine/threonine-protein kinase PLK2 (Homo sapiens) (Q9NYY3 whole entry, looked up, the tested form may be a part): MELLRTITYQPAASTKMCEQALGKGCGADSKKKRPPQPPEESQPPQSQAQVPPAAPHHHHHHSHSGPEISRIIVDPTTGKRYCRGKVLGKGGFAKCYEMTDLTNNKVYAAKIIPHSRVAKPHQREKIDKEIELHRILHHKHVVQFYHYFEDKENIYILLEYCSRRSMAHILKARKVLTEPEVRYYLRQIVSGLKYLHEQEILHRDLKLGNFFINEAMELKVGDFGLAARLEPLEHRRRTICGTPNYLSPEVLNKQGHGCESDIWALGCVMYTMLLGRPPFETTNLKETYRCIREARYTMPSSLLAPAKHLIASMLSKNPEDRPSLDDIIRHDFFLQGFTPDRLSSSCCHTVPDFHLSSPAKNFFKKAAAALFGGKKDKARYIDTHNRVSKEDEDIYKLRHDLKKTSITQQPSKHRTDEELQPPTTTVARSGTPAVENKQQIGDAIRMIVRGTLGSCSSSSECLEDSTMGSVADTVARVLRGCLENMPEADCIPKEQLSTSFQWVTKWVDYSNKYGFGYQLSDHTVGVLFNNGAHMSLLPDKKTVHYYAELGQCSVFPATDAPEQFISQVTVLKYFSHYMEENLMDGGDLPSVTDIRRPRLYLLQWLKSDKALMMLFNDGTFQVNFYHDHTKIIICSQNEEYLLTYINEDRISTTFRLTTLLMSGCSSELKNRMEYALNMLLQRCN
The target of series [17] is Ribosomal protein S6 kinase alpha-2 (Homo sapiens) (UniProt Q15349). In words: Inhibition of C-terminal kinase domain RSK3 (unknown origin) assessed as remaining activity at 1 uM by Kinome scan method relative to control. The procedure, abridged: as §1
The target of series [18] is Serine/threonine-protein kinase SBK1 (Homo sapiens) (UniProt Q52WX2). In words: Inhibition of SBK1 (unknown origin) assessed as remaining activity at 1 uM by Kinome scan method relative to control.
Chain of Serine/threonine-protein kinase SBK1 (Homo sapiens) (Q52WX2 whole entry): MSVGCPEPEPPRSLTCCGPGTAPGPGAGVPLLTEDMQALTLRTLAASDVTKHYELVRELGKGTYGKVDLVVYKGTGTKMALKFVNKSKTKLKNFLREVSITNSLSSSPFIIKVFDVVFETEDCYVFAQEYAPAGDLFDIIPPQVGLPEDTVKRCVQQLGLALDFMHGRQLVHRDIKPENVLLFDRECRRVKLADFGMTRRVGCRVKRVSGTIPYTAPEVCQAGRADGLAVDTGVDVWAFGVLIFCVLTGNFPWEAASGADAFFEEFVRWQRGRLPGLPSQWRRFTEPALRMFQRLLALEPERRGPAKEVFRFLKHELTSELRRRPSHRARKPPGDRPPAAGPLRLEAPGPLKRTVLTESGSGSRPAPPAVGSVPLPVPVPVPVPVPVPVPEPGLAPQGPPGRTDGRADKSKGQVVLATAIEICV
Series [19] deals with Transient receptor potential cation channel subfamily M member 6 (Homo sapiens) (UniProt Q9BX84). Briefly: Inhibition of TRPM6 (unknown origin) assessed as remaining activity at 1 uM by Kinome scan method relative to control.
The target in series [20] is Testis-specific serine/threonine-protein kinase 3 (Homo sapiens) (UniProt Q96PN8). Briefly: Inhibition of TSSK3 (unknown origin) assessed as remaining activity at 1 uM by Kinome scan method relative to control.
Chain of Testis-specific serine/threonine-protein kinase 3 (Homo sapiens) (Q96PN8 whole entry): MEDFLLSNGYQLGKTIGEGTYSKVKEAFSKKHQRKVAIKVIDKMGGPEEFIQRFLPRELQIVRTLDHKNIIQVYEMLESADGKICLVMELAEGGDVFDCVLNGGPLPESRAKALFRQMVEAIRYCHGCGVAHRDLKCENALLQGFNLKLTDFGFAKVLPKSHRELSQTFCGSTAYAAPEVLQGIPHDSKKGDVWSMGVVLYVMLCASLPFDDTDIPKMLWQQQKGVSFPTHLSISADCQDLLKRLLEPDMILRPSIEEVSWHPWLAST
The target in series [21] is Phosphatidylinositol 5-phosphate 4-kinase type-2 gamma (Homo sapiens, UniProt Q8TBX8). Briefly: Binding affinity to PIP5K2C (unknown origin) assessed as dissociation constant.
Chain of Phosphatidylinositol 5-phosphate 4-kinase type-2 gamma (Q8TBX8 whole entry): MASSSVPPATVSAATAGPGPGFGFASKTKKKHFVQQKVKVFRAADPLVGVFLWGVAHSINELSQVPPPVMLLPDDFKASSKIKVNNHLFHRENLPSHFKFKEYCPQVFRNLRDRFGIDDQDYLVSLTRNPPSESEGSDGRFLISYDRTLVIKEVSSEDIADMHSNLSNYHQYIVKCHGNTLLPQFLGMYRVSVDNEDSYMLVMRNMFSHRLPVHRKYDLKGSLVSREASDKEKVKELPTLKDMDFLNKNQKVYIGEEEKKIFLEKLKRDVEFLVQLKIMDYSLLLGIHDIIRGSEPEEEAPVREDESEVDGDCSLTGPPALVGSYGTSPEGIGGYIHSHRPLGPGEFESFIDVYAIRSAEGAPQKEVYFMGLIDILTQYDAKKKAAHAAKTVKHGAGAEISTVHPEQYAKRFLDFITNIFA
The nature of series [22]: Half life in male Sprague-Dawley rat at 5 mg/kg, iv measured for 24 hrs by LC-MS/MS analysis. Type of series: ADME, organism-based. Particulars: in vivo. In short, it runs like this: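 Sprague-Dawley rats, single intravenous or oral dose. Parameters (half-life, AUC, bioavailability) reported in a supplementary table.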
A short description of series [23]: Toxicity in APAP induced liver injury in mouse assessed as cancer cell growth at 1 mg/kg, ip administered for > 10 months. Type of series: organism-based. The note with it: in vivo, 7300 h.
Series [24] is described as follows: Toxicity in DSS-induced mouse assessed as body weight loss at 1 mg/kg, ip administrated daily for over 1 to 21 days. Type of series: organism-based. Particulars: in vivo, time 1-21 day. In short, it runs like this: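 Colitis was induced with oral DSS on days 1–7, with vehicle or 1 mg/kg i.p. daily, n = 12 per group. Body weight was recorded over days 1–21 as a percentage of day 1; means ± SD, Student's t test per time point.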

Chain of Cyclin-dependent kinase 9 (Homo sapiens) (P50750 whole entry): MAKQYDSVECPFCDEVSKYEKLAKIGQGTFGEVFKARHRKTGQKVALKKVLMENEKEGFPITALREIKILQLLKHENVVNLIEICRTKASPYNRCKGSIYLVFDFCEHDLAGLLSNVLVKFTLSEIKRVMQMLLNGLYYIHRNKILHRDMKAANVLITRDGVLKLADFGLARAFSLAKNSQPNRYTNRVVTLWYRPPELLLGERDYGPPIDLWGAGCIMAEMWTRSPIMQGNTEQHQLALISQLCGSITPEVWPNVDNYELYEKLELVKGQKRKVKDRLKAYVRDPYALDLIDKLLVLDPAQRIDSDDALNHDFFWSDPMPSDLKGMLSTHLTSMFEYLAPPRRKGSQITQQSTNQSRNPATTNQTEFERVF

`CN1C(=O)c2sccc2N(C)c2nc(Nc3ccc(S(N)(=O)=O)cc3)ncc21`: the Activity in [1] is 32%; in series [2], 95%; in [3], 84%; in series [4], 59%; in series [5], 100%; in [6], 100%. In addition, the Activity in [7] was determined as 86%; in series [8] it was 2%; in series [9], 79%; in series [10] it was 83%; in [11], 89%; in series [12], 88%. For the same compound, the Activity in series [13] was determined as 100%; in series [14], 100%; in series [15], 97%; in series [16], 42%; in series [17] it was 92%; in series [18] it was 42%. Also, the Activity is 94% in [19], 93% in series [20], “Non-Toxic” in [23] and “Toxic” in series [24]. Moreover, the pKd – broadly, the negative decadic logarithm of the Kd, by convention in mol/L – in [21] is 7.47. Besides, in series [22], the half-life (commonly how long it takes for the measured level to halve) was 74.4 min.
